Source: PubChem
PMI act satM6P – human PMI activators, high substrate, primary screen, biochemical, fluorescence intensity, near-saturating mannose 6-phosphate; Mannose-6-phosphate isomerase (Homo sapiens), P34949; coupled PMI enzyme assay, resazurin fluorescence, 20 min; stronger effect = higher value; 1 = untreated enzyme, 0 = substrate-free blank; activation factor at 20 µM; hit rate 0.34% among 190,000; AID 1216, 2008;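 active means activation factor of 2 or more at 20 µM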
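Material: human phosphomannose isomerase with PGI, G6PDH, diaphorase coupling enzymes. Quantity: 15 ng/mL PMI. Medium: HEPES pH 7.4 buffer with MgCl2 and Tween-20. Reagent: Near-saturating mannose-6-phosphate, 1.0 mM. Compound: 20 µM single dose. Times: enzyme reaction with compound 20 min at room temperature. Detection: resorufin fluorescence at Ex 544/Em 590 nm.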
PMI act – activators of human PMI, primary screen, biochemical, fluorescence intensity, near-Km mannose 6-phosphate; hit rate 0.005% among 190,000; activation factor at 20 µM; Mannose-6-phosphate isomerase (Homo sapiens), P34949; purified human PMI, coupled resazurin fluorescence, 20 min; stronger effect = higher value; 1 = vehicle control, 0 substrate-free wells; AID 1214, 2008;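 active means activation factor of 2 or more at 20 µM, relative to plate controls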
ROMK primary – ROMK potassium channel modulators, primary screen, cell-based, thallium flux, MLSMR library | ATP-sensitive inward rectifier potassium channel 1 (Homo sapiens), P48048 | Tet-inducible ROMK, thallium flux fluorescence; actives lie on both sides | B-score at 10 µM | hit rate 2% among 130,000;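 active means signal ratio slope over the read window, or its plate-corrected B-score, at least 3 SD from the plate mean, either direction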;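 further: B-score of the F/F0 ratio slope over 7 to 12 s after thallium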
ABCG2 inh – ABCG2 efflux pump inhibitors, primary screen, multiplex with ABCB1, IgMXP3 cells, flow cytometry. Broad substrate specificity ATP-binding cassette transporter ABCG2 (Homo sapiens), Q9UNQ0. hit rate 0.1% among 190,000. inhibition, % at 6.6 µM. JC-1 efflux;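 active means inhibition above 80%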;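 further: 0% = DMSO and 100% = nicardipine control wells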
Target sequence (Q9UNQ0 whole entry, looked up): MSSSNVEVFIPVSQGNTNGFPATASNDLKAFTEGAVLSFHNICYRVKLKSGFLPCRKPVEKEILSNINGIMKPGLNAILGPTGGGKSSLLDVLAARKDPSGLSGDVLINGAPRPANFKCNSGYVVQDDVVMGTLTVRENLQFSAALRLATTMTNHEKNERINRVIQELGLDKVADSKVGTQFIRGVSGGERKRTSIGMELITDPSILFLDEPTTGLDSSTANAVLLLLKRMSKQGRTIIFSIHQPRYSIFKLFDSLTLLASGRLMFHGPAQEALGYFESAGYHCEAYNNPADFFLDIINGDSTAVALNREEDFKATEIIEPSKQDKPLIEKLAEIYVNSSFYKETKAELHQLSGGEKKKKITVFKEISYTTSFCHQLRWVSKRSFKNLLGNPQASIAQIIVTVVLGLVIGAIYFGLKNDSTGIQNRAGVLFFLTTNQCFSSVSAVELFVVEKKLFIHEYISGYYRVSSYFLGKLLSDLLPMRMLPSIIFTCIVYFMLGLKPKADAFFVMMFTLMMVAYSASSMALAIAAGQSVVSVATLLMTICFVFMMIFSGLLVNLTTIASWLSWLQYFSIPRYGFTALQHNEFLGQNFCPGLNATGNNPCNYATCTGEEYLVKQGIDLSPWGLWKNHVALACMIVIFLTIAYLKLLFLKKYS
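Incubation: cells with compound and JC-1, 10 min at 25 °C, rotating, no wash / Test system: IgMXP3 (ABCG2) plus far-red-tagged CCRF-Adr (ABCB1) cells / Compound dosing: one concentration, 6.6 µM final / Also added: JC-1 fluorescent substrate / Evaluation: efflux inhibition in percent versus controls / Detection: flow cytometry, 530 nm JC-1 signal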
Cl transport mod – KCC2 cotransporter modulators, thallium flux, primary screen, cell-based, HEK293 KCC2, FluoZin-2 fluorescence, MLSMR; Solute carrier family 12 member 5 (Homo sapiens), Q9H2X9; hit rate 2.2% among 190,000; KCC2 cells, thallium flux FluoZin-2 fluorescence; B-score of Tl+ flux slope (higher = more flux/activation; lower = inhibition) at 10 µM; AID 1456, 2008;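 active means thallium flux slope and its plate-corrected score both differing from the plate sample mean at a set confidence after two filtering rounds, in either direction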;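 further: slope of fluorescence scaled to starting intensity during 10 to 20 s after thallium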
ABCB1 inh – ABCB1 efflux pump inhibitors, primary screen, cell-based, multiplex, flow cytometry, ABCG2 counter-screen. ATP-dependent translocase ABCB1 (Homo sapiens), P08183. CCRF-Adr cells, JC-1 efflux. inhibition, % at 6.6 µM. hit rate 0.067% among 190,000; in the data active means inhibition above about 40%;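 further: 0% = vehicle and 100% = reference inhibitor; higher value means more JC-1 retained so stronger ABCB1 efflux block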
ROMK retest – ROMK channel modulator hit retest, confirmation, cell-based, thallium flux, duplicate, resupplied hits. shares compounds with ROMK primary. fluorescence ratio; stronger effect = lower value. normalized thallium flux (F/F0 slope) at 10 µM. hit rate 54% among 3,000;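 active means Flux at 10 µM at least 3 SD below or above vehicle control mean in one or both replicates; inconclusive means no clear call, values can overlap the other calls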
The depositor's hits bear a star; ? = inconclusive; / = not tested or not shown. The list is not random: actives were taken first. Their share in the collection is about 3.3%.

SMILES | PMI act satM6P | PMI act | ROMK primary | ABCG2 inh | Cl transport mod | ABCB1 inh | ROMK retest
Cc1ccc(NC(=S)NNS(=O)(=O)c2ccc3ccccc3c2)cc1Cl | 1 | 1.1 | -0.42 | -3 | -4.2 | -1 | /
C=CCS/C(N)=N\N=C\c1cc(Br)cc([N+](=O)[O-])c1O | / | / | 0.45 | / | -0.086 | / | /
COc1ccc(/C=C(\C#N)C(=O)N2CCOCC2)cc1Br | 0.9 | 0.9 | -3.7* | 2 | 0.36 | 0 | 0.051*
O=c1[nH]c2cc3c(cc2cc1CN(Cc1nnnn1CC1CCCO1)C1CCCC1)OCO3 (configuration not stated) | 1.1 | 1 | / | 2 | -1.3 | 1 | /
COc1ccc(/C(O)=C2/C(=O)C(=O)N(c3ccccn3)C2c2ccc(OC)c(OC)c2)cc1 (configuration not stated) | / | / | / | / | 0.62 | / | /
N#Cc1cccc(N=c2ssnc2Cl)c1 | 0.6 | 0.3 | -3.9* | -3 | 1.5 | -1 | 0.065*
Cn1ncc(C(N)=O)c1NC(=S)NC(=O)c1ccc(Br)o1 | 1 | 0.9 | 1* | 1 | 0.33 | -1 | 0.081
COc1ccc(CCNC(=O)c2ccc(-c3ccc([N+](=O)[O-])cc3)o2)cc1OC | 0.8 | 0.7 | / | 18 | -0.96 | 1 | 0.075
CCN(CC)c1ccc(N=Cc2ccc(N(CC)CC)cc2O)cc1 | 0.8 | 0.7 | / | 5 | / | 3 | /
COC(=O)c1ccccc1NC(=O)CSc1nccc(C)n1 | / | / | -0.037 | -1 | -0.8 | 0 | /
O=C(/C=C/c1cccc(F)c1)c1ccc(N2CCOCC2)cc1 | / | / | / | / | -0.71 | / | /
CC(C)c1ccc2oc(-c3ccc(N)cc3)nc2c1 | 0.8 | 0.8 | / | 30 | -0.014 | 0 | 0.081
COc1cc(/C=C2\SC(=S)N(NC(=O)c3cccnc3)C2=O)ccc1O | / | / | -4.2* | / | -2.3 | / | 0.058*
COc1ccc(C=O)cc1Cn1ccnc1C | 1.1 | 1.2 | -7.2* | 0 | 0.0046 | 0 | 0.079
COc1ccc(Cl)cc1NS(=O)(=O)c1ccc(OC)c(OC)c1 | 0.9 | 0.9 | -3.1* | 9 | -0.41 | 2 | 0.075
CCc1ccc(NC(=O)c2ccc3c(=O)n4c(nc3c2)CCCCC4)cc1 | / | / | / | / | -1.4 | / | /
CC(=C/c1ccccc1)/C=C1/SC(N2CCOCC2)=NC1=O | 1 | 1 | / | 19 | -2.2 | 1 | 0.053*
Cc1cccc(N2CCN(C(c3cccs3)c3nnnn3C(C)(C)C)CC2)c1C (configuration not stated) | 1 | 1 | 0.056 | 2 | / | 1 | /
Cc1ccc(-n2cc(CN3CCC(CO)(Cc4ccccc4)CC3)cn2)cc1 | 1 | 1 | -5.2* | 3 | -1.8 | 3 | 0.059*
COc1ccccc1C(CC(N)=O)c1ccco1 (configuration not stated) | 1 | 1 | / | 0 | 0.46 | 0 | /
COc1cc(S(=O)(=O)Nc2ccccc2C)ccc1Cl | 0.9 | 0.9 | / | 7 | / | -1 | 0.073
Cc1ccc(C(=O)Nc2ccnc(-c3cccnc3)n2)cc1 | 1 | 1 | 4.6* | 3 | 0.5 | 0 | 0.11*
COC(=O)C1=C(C)N(C)C(C)=C(C(=O)OC)C1c1ccccc1C | 1.1 | 1.1 | -4.4* | 2 | -0.48 | 1 | 0.064*
COc1ccc(Cc2nn3c(-c4cc(OC)c(OC)c(OC)c4)nnc3s2)cc1 | 0.9 | 0.8 | -2.6* | 10 | / | 1 | ?
CC(O)CNC12CC3CC(CC(C3)C1)C2 (configuration not stated) | 1 | 1 | 0.86 | 2 | 0.83 | 1 | /
SMILES | PMI act satM6P | PMI act | ROMK primary | ABCG2 inh | Cl transport mod | ABCB1 inh | ROMK retest
CCC1(C(=O)O)NC(c2cc(OC)ccc2O)C2C(=O)N(Cc3ccccc3)C(=O)C21 (configuration not stated) | 1 | 1 | / | 0 | -0.68 | 0 | /
CCCc1ccc(O)c(N=Cc2cc(Br)cc(OCC)c2O)c1 | 0.5 | 0.6 | -2.2 | -2 | -0.79 | -1 | 0.078
C=CCOC(=O)C1=C(C)OC(N)=C(C#N)C1c1c(C)nn(-c2ccccc2)c1Cl (configuration not stated) | 0.9 | 0.9 | -4* | 5 | -1.3 | 2 | 0.059*
O=C(O)c1cc(NC(=O)c2ccccc2[N+](=O)[O-])ccc1O | 1 | 1 | 1.3 | 3 | -0.0054 | 0 | /
O=C(Nc1ccc(F)cc1)Nc1ccc(NC(=O)c2ccccc2O)cc1 | / | / | -11* | / | 0.023 | / | 0.079
CCOC(=O)C1=C(C)NC(C)=C(C(=O)OCC)C1C(=O)OCC(=O)N(CC)C1CCS(=O)(=O)C1 (configuration not stated) | 1 | 1 | 0.99 | 0 | 0.079 | 0 | /
Cc1nnc(SCC(=O)N2CCN(c3ccccc3)CC2)n(N)c1=O | 1 | 1.1 | -0.42 | 1 | -0.84 | 0 | /
Cc1nc(SCC(O)CCl)c([N+](=O)[O-])[nH]1 (configuration not stated) | 1.2 | 1.2 | 1 | 0 | 0.0096 | 0 | /
CCN(CC(=O)Nc1c(F)cccc1F)C(=O)COc1ccc2c(C)cc(=O)oc2c1 | 1.2 | 1.2 | 1.2 | 10 | -0.18 | 0 | /
Cc1cccc(C)c1OCC(O)CN1CCC(CN2C(=O)c3cccc4cccc(c34)C2=O)CC1 (configuration not stated) | 1 | 1 | / | 2 | 2 | 1 | /
COc1ccc(-c2cc(C(=O)c3c(N)n(C)c(=O)n(C)c3=O)c3ccccc3n2)cc1 | / | / | / | / | 0.0076 | / | /
CCCSc1nnc(NC(=O)Nc2ccc(F)cc2)s1 | 0.9 | 0.9 | -2 | 3 | -0.79 | 1 | 0.062*
CCOCCCNC(=O)c1c[nH]c2c(CC)cccc2c1=O | 0.9 | 1 | 1.1 | 1 | 0.16 | 0 | /
O=C(NC(=S)NCc1ccccc1)c1ccccc1[N+](=O)[O-] | / | / | 0.0036 | 3 | 3.4 | -2 | /
